Measured values taken from ChEMBL document CHEMBL1128702, “Structure-activity relationships of the antimalarial agent artemisinin. 2. Effect of heteroatom substitution at O-11: synthesis and bioassay of N-alkyl-11-aza-9-desmethylartemisinins” (J Med Chem, 1995).

Experiments:
Homo sapiens [1] = organism: Homo sapiens; experiment: Relative potency was determined in vitro in paratized human whole blood against chloroquine sensitive (D-6) strain of Plasmodium falciparum in University of mississippi using parasite lactate dehydrogenase assay; assay type: functional
Summary of the method: (§1)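 P. falciparum W-2 and D-6 tested at University of Mississippi by Makler parasite lactate dehydrogenase assay: pLDH reduces APAD to APADH (human RBC LDH does so only slowly); APADH detected colorimetrically via nitroblue tetrazolium reduction to blue formazan. Relative potencies derived as for the Walter Reed assay.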

Homo sapiens [2] = organism: Homo sapiens; experiment: Relative potency was determined in vitro in paratized human whole blood against […]strain of Plasmodium falciparum in University of mississippi using parasite lactate dehydrogenase assay; assay type: functional; summary of the method: as §1
Homo sapiens [3] = organism: Homo sapiens; experiment: Relative potency was determined in vitro in paratized human whole blood against […]strain of Plasmodium falciparum in WR(Walter Reed) army institute of research; assay type: functional
Plasmodium falciparum [4] = experiment: Relative potency was determined in vitro in paratized human whole blood against drug resistant strain of Plasmodium falciparum strain-Indochina(W-2)
Plasmodium falciparum [5] = experiment: Relative potency was determined in vitro in paratized human whole blood against drug resistant strain of Plasmodium falciparum strain-Sierra Leone(D-6)
[6] = Partition coefficient (logP); assay type: physicochemical; settings: octanol/water
Summary of the method: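 log P measured by literature procedures using standard values, also calculated with CLOGP; UV detection at 330 nm for ketone standards and 216 nm for artemisinin derivatives; samples run in triplicate.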

C[C@@H]1CC[C@H]2CC(=O)N(Cc3ccccc3)C3O[C@@]4(C)CC[C@@H]1[C@]32OO4 (stereo partly drawn)
Relative potency (Homo sapiens [1]): 146% | Relative potency (Homo sapiens [2]): 252% | Relative potency (Homo sapiens [3]): 217% | Relative potency (Plasmodium falciparum [4]): 217% | Relative potency (Plasmodium falciparum [5]): 189%

C[C@@H]1CC[C@H]2CC(=O)N(Cc3ccc(Cl)cc3)C3O[C@@]4(C)CC[C@@H]1[C@]32OO4 (stereo partly drawn)
logP [6]: 3.96 | Relative potency (Homo sapiens [1]): 128% | Relative potency (Homo sapiens [2]): 311% | Relative potency (Homo sapiens [3]): 69% | Relative potency (Plasmodium falciparum [4]): 69% | Relative potency (Plasmodium falciparum [5]): 111%

C[C@@H]1CC[C@H]2CC(=O)N(CCCCCC(=O)O)C3O[C@@]4(C)CC[C@@H]1[C@]32OO4 (stereo partly drawn)
Relative potency (Plasmodium falciparum [4]): 2% | Relative potency (Plasmodium falciparum [5]): 12%

C[C@@H]1CC[C@H]2CC(=O)N(CCN(C)C)C3O[C@@]4(C)CC[C@@H]1[C@]32OO4 (stereo partly drawn)
Relative potency (Plasmodium falciparum [5]): 37%

C[C@@H]1CC[C@H]2CC(=O)N(CCc3ccccc3)C3O[C@@]4(C)CC[C@@H]1[C@]32OO4 (stereo partly drawn)
logP [6]: 3.5 | Relative potency (Homo sapiens [1]): 187% | Relative potency (Homo sapiens [2]): 204% | Relative potency (Homo sapiens [3]): 143% | Relative potency (Plasmodium falciparum [4]): 143% | Relative potency (Plasmodium falciparum [5]): 197%

CC(C)CN1C(=O)C[C@@H]2CC[C@@H](C)[C@@H]3CC[C@@]4(C)OO[C@@]23C1O4 (stereo partly drawn)
logP [6]: 3.01 | Relative potency (Homo sapiens [1]): 155% | Relative potency (Homo sapiens [2]): 227% | Relative potency (Homo sapiens [3]): 105% | Relative potency (Plasmodium falciparum [4]): 105% | Relative potency (Plasmodium falciparum [5]): 145%

C[C@@H]1CC[C@H]2CC(=O)N(CC(=O)O)C3O[C@@]4(C)CC[C@@H]1[C@]32OO4 (stereo partly drawn)
logP [6]: 1.69 | Relative potency (Plasmodium falciparum [5]): 6%

CC(C)CCN1C(=O)C[C@@H]2CC[C@@H](C)[C@@H]3CC[C@@]4(C)OO[C@@]23C1O4 (stereo partly drawn)
logP [6]: 3.54 | Relative potency (Plasmodium falciparum [4]): 92% | Relative potency (Plasmodium falciparum [5]): 149%

CCCN1C(=O)C[C@@H]2CC[C@@H](C)[C@@H]3CC[C@@]4(C)OO[C@@]23C1O4 (stereo partly drawn)
logP [6]: 2.61 | Relative potency (Plasmodium falciparum [4]): 111% | Relative potency (Plasmodium falciparum [5]): 75%

C[C@@H]1CC[C@H]2CC(=O)N(CCCc3ccccc3)C3O[C@@]4(C)CC[C@@H]1[C@]32OO4 (stereo partly drawn)
logP [6]: 4.03 | Relative potency (Homo sapiens [1]): 147% | Relative potency (Homo sapiens [2]): 281% | Relative potency (Homo sapiens [3]): 105% | Relative potency (Plasmodium falciparum [4]): 105% | Relative potency (Plasmodium falciparum [5]): 205%

C[C@@H]1CC[C@H]2CC(=O)N(C)C3O[C@@]4(C)CC[C@@H]1[C@]32OO4 (stereo partly drawn)
logP [6]: 1.55 | Relative potency (Plasmodium falciparum [4]): 500% | Relative potency (Plasmodium falciparum [5]): 213%

CCCCCN1C(=O)C[C@@H]2CC[C@@H](C)[C@@H]3CC[C@@]4(C)OO[C@@]23C1O4 (stereo partly drawn)
logP [6]: 3.67 | Relative potency (Plasmodium falciparum [4]): 63% | Relative potency (Plasmodium falciparum [5]): 110%

C[C@@H]1CC[C@H]2[C@@H](C)C(=O)O[C@@H]3O[C@@]4(C)CC[C@@H]1[C@]32OO4 [ARTEMISININ]
Relative potency (Plasmodium falciparum [4]): 100% | Relative potency (Plasmodium falciparum [5]): 100%
